ChEMBL document CHEMBL1124558, “Differential effects of a series of hydroxamic acid derivatives on 5-lipoxygenase and cyclooxygenase from neutrophils and 12-lipoxygenase from platelets and their in vivo effects on inflammation and anaphylaxis” (J Med Chem, 1989)
One block for each molecule: values may come before it.

Tests used:
[1] = target: T1, Cysteinyl leukotriene receptor 1 (Cavia porcellus, UniProt Q2NNR5); assay: Activity to bind against [3H]LTD4 radioligand in guinea pig
T1 sequence (Q2NNR5 whole entry): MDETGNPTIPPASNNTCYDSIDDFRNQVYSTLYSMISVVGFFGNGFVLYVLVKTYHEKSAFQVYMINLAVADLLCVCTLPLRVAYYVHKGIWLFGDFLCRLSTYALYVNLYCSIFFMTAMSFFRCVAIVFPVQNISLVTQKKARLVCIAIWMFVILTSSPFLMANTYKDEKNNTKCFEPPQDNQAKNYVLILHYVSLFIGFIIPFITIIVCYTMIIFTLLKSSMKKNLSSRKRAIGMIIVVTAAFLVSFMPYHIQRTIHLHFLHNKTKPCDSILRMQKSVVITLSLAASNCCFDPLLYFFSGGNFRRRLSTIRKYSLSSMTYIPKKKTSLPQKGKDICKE

[2] = target: T2, Cyclooxygenase (Rattus norvegicus) (UniProt P35355+Q63921); assay: (§1) In vitro inhibitory activity against rat polymorphonuclear leukocyte Prostaglandin G/H synthase; type: protein assay; conditions: concentration not given here
Summary of the method: (§2)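 Glycogen-elicited peritoneal PMNs from Sprague-Dawley rats were homogenized at 0 °C in 0.1 M Tris-HCl pH 8.2 with 10 μM NDGA. Compound (DMSO ≤0.1%) was preincubated 5 min at 37 °C, then 8 μM [14C]arachidonic acid with 4 mM glutathione and epinephrine was added for 10 min. TxB2 and PGF2α were measured by TLC and scintillation counting.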

Mus musculus [3] = assay: In vivo inhibitory activity against mouse ear inflammation when administered a compound dose (1 mg/ear); type: functional
Summary of the method: (§3)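 Compound or ethanol vehicle applied topically to one ear of male DBA/2J mice 60 min before arachidonic acid (2 mg/ear). […] Groups of 5 mice.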

[4] = target: T3, Polyunsaturated fatty acid 5-lipoxygenase (Homo sapiens, UniProt P09917); assay: In vitro inhibition of polymorphonuclear leukocyte derived human 5-lipoxygenase
T3 sequence (P09917 whole entry): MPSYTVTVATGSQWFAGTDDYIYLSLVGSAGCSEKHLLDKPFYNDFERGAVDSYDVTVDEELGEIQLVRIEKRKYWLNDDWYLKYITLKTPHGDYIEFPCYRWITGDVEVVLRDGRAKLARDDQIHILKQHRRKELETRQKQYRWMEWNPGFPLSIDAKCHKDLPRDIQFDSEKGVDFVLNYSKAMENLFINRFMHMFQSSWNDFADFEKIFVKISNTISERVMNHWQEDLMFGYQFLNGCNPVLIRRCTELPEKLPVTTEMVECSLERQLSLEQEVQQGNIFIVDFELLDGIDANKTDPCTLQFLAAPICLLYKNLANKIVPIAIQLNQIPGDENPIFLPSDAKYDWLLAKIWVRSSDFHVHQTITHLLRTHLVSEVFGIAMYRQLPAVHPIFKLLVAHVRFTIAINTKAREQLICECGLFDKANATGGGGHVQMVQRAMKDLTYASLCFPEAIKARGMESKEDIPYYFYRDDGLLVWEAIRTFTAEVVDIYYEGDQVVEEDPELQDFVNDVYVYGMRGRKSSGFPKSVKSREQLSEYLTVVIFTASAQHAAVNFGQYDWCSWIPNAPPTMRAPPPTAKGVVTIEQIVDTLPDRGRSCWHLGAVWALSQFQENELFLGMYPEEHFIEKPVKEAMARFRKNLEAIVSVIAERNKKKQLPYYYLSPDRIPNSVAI
Summary of the method: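 PMNs from venous blood of healthy volunteers, isolated by dextran sedimentation and Percoll gradient (>90% pure) and held in Ca/Mg PBS with 1 mg/mL glucose and 1 μM indomethacin. Challenged with calcium ionophore and [14C]arachidonic acid for 3 min. 5-HETE measured by TLC and scintillation counting; IC50 read graphically.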

[5] = target: T4, Polyunsaturated fatty acid 5-lipoxygenase (Rattus norvegicus, UniProt P12527); assay: In vitro inhibition of rat polymorphonuclear leukocyte 5-lipoxygenase
T4 sequence (P12527 whole entry): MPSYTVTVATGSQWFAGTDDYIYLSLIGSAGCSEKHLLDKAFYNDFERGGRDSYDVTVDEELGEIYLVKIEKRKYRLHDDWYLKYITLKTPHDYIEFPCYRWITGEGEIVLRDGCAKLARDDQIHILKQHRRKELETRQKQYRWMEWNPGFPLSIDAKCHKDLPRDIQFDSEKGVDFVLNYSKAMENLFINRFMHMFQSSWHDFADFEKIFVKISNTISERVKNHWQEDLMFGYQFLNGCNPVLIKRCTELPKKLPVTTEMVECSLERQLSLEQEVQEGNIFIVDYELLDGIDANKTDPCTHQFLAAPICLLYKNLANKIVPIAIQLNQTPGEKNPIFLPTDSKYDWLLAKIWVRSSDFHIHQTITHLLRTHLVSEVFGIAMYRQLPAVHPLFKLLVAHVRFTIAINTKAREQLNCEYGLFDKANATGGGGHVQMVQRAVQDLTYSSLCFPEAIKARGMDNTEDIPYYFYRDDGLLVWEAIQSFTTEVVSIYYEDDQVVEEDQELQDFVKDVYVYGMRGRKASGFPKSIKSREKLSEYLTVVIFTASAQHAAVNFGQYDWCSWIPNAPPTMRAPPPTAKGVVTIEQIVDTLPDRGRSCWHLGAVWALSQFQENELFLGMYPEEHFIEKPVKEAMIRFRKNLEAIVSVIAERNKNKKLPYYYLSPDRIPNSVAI
Summary of the method: (§4)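 Intact glycogen-elicited peritoneal PMNs pooled from 4–5 Sprague-Dawley rats (250 g), preincubated 5 min at 30 °C with compound in DMSO (≤0.1% final) plus 1 μM indomethacin. Challenge with [14C]arachidonic acid (4 μM) and A23187 (0.8 μM) for 3 min. Extraction, TLC, 5-HETE by scintillation counting.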

Cavia porcellus [6] = assay: In vivo inhibitory activity against guinea pig systemic anaphylaxis when administered a compound dose (60 mg/kg) perorally; type: functional; conditions: po
Summary of the method: (§5)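 Male Hartley guinea pigs sensitised ip with ovalbumin (2.7 mg/kg) plus LPS adjuvant, then challenged 2 weeks later with 1% ovalbumin aerosol for 30 s. Pretreated with pyrilamine, indomethacin and propranolol 20 min before challenge. Compound given in PEG 400 1 h before challenge.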

Cyclooxygenase [7] = target: T5, Cyclooxygenase (Rattus norvegicus, UniProt P35355+Q63921); assay: (§6) In vitro inhibitory activity against rat polymorphonuclear leukocyte Prostaglandin G/H synthase at 100 uM; type: protein assay; summary of the method: as §2
T5 sequence (P35355 whole entry): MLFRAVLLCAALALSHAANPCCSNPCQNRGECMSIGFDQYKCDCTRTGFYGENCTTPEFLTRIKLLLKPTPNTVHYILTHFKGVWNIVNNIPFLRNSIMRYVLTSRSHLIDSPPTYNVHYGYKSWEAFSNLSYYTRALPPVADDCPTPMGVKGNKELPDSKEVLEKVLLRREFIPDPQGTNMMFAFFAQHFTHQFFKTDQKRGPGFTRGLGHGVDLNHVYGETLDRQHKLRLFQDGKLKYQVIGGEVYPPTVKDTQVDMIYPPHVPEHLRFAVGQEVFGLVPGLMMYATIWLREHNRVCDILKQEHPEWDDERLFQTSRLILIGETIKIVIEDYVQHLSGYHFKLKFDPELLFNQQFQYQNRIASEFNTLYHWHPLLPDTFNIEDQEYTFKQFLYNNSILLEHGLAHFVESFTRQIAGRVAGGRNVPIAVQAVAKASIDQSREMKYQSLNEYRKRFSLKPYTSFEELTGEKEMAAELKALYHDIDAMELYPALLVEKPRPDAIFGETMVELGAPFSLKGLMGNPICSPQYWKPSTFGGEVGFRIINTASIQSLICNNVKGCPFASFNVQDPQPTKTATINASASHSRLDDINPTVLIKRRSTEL
T5 sequence (Q63921 whole entry): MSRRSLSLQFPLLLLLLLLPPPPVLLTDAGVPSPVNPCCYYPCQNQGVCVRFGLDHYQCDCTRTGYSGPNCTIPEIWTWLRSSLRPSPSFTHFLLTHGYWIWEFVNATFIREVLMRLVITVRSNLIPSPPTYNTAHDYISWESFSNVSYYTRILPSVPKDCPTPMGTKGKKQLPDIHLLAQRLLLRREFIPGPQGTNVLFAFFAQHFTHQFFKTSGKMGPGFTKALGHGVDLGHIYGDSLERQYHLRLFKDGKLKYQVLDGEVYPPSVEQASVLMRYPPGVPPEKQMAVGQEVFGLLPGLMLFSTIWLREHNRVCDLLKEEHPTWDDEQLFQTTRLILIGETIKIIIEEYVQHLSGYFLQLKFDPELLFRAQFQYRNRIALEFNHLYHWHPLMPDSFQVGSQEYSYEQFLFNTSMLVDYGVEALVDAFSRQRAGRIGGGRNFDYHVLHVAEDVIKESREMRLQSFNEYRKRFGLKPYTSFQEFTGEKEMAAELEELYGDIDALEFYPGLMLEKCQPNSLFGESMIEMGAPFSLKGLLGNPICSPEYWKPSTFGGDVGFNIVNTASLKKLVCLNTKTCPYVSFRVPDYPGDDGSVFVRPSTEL

[8] = target: T6, Polyunsaturated fatty acid 5-lipoxygenase (Rattus norvegicus) (UniProt P12527); assay: In vitro inhibitory activity against polymorphonuclear leukocyte 5-lipoxygenase in rat cell at 10 uM; summary of the method: as §4
T6 sequence (whole entry): T4 sequence (P12527 whole entry)

[9] = target: T7, Polyunsaturated fatty acid 5-lipoxygenase (Homo sapiens) (UniProt P09917); assay: In vitro inhibitory activity against polymorphonuclear leukocyte 5-lipoxygenase in human cell at 10 uM
T7 sequence (whole entry): T3 sequence (P09917 whole entry)
Summary of the method: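 Human PMNs from venous blood of a healthy volunteer (EDTA) were purified by dextran sedimentation, a Percoll gradient and NH4Cl red-cell lysis (>90% pure). They were held in Ca/Mg PBS with 1 mg/mL glucose and 1 μM indomethacin, then challenged with A23187 (0.8 μM) and [14C]arachidonic acid (4 μM) for 3 min. 5-HETE was measured by TLC and scintillation counting.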

[10] = target: T8, Arachidonate 12-lipoxygenase (Rattus norvegicus) (UniProt Q02759); assay: In vitro inhibitory activity against rat platelet 12-lipoxygenase at 10 uM
T8 sequence (whole entry): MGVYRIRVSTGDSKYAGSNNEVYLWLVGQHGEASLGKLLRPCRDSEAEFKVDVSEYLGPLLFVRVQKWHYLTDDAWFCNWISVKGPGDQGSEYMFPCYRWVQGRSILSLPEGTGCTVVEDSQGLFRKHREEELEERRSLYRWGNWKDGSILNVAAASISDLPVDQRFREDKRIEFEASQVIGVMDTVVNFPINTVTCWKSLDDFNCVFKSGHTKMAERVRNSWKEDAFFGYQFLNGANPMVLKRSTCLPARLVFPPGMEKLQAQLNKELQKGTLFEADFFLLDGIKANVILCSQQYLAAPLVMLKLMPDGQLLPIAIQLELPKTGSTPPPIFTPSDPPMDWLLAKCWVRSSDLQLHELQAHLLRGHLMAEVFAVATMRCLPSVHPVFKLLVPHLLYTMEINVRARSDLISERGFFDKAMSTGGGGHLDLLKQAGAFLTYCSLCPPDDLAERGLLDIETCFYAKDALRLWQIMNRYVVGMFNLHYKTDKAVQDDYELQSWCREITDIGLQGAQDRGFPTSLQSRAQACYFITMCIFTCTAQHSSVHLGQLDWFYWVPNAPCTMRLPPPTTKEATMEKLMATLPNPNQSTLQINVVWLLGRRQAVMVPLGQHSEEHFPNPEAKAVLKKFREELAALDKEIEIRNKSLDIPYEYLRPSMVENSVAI
Summary of the method: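 Cell-free cytosolic 12-lipoxygenase from Sprague-Dawley rat platelets (0.4 mg/mL), preincubated 5 min at 30 °C with compound in DMSO (≤0.1% final), 25 mM Tris pH 7.4, 1 μM indomethacin, 100 μM glutathione; reaction started with 6 μM [14C]arachidonic acid and quenched with citric acid/NDGA after 3 min. 12-HETE isolated by TLC and counted by scintillation; % inhibition, duplicate.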

[11] = target: T2, Cyclooxygenase (Rattus norvegicus); assay: as §6; type: protein assay; summary of the method: as §2
[12] = tested on: 5-lipoxygenase (Cavia porcellus); assay: Inhibitory activity against polymorphonuclear leukocyte 5-lipoxygenase using guinea pig supernatant at 10 uM
[13] = target: T2, Cyclooxygenase (Rattus norvegicus); assay: In vitro inhibitory activity against rat polymorphonuclear leukocyte Prostaglandin G/H synthase at 30 uM; type: protein assay
Summary of the method: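 Homogenate of glycogen-elicited rat peritoneal PMNs in 0.1 M Tris-HCl pH 8.2 with 10 μM NDGA, preincubated 5 min at 37 °C with compound (≤0.1% DMSO). [14C]arachidonic acid (8 μM) added with 4 mM glutathione and epinephrine; 10 min reaction. TxB2 and PGF2α separated by TLC and counted.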

[14] = tested on: 5-lipoxygenase (Cavia porcellus); assay: In vitro inhibitory activity against polymorphonuclear leukocyte 5-lipoxygenase using guinea pig supernatant at 10 uM
Cavia porcellus [15] = assay: In vivo inhibitory activity against guinea pig systemic anaphylaxis when administered a compound dose (200 mg/kg) perorally; type: functional; conditions: po; summary of the method: as §5
Cyclooxygenase [16] = target: T5, Cyclooxygenase; assay: as §1; type: functional; summary of the method: as §2
Mus musculus [17] = assay: In vivo inhibition of mouse ear inflammation; type: functional; design: concentration or dose not given beside the values; summary of the method: as §3

SMILES: O=C(O)CCCCN(O)C(=O)Cc1ccc(OCc2ccccc2)cc1
Inhibition (Cyclooxygenase [7]): 50%
inhibition [8]: 21%

SMILES: O=C(CCCc1ccccc1)NCCc1ccccc1
inhibition [9]: < 10%
inhibition [10]: < 10%
inhibition [11]: < 10%
inhibition [12]: 12%

SMILES: CCCN(O)C(=O)Cc1ccc(OCc2ccccc2)cc1
inhibition in vivo at 200 mg/kg (Cavia porcellus [15]): 0%
IC50 [4]: 160 nM
IC50 [5]: 100 nM
IC50 (Cyclooxygenase [16]): 30000 nM
Inhibition (Mus musculus [17]): 82%

The next lines start with results.

Ki [1]: 1000 nM
inhibition [2]: < 10%
IC50 [4]: 1000 nM
IC50 [5]: 350 nM
SMILES: CN(O)C(=O)Cc1ccc(OCc2ccc3ccccc3n2)cc1
Inhibition (Mus musculus [3]): 48%
inhibition in vivo at 60 mg/kg (Cavia porcellus [6]): 94%

inhibition [9]: 22%
inhibition [13]: 24%
inhibition [10]: < 10%
inhibition [14]: < 10%
SMILES: O=C(Cc1ccc(OCc2ccccc2)cc1)N(Cc1ccccc1)OCc1ccccc1
